Assay outcomes (PubChem)
UPR CHOP act – activators of apoptotic CHOP UPR arm, primary screen, cell-based, CHO-CHOP luciferase reporter, luminescence, uHTS. 330,000 tested, 0.34% active. AID 449763, 2010. UPR activation; percent of tunicamycin response over DMSO baseline. activation, % at 10 µM;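 active = at 10 µM dose, activation of 40% or more, normalized to positive control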;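 also: 100% = tunicamycin at 10 µg/mL and 0% = DMSO alone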
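measured by = luciferase luminescence | assay system = CHO-CHOP cells, stable luciferase reporter of PERK-eIF2a-CHOP signalling | amount = 500 reporter cells seeded per well | timing = 6 h compound exposure at 37 °C after overnight seeding | controls = positive tunicamycin 10 µg/mL, negative DMSO alone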
Beta apoptosis – inhibitors of cytokine-induced beta cell apoptosis, primary screen, luminescence; INS-1E cytokine-induced death, ATP luminescence, 48 h; percent of positive-control rescue, neutral wells zero; protection from apoptosis, % (concentration not given with the values); 300,000 tested, 0.8% active;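 active = Every replicate reaches about 75%, or at least half do and their mean reaches it too, limit read from the data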;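 also: 0% = cytokine-treated negative control wells and 100% = positive control rescue; higher means more ATP so stronger rescue from cytokine killing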
Mdm2 MdmX PPI – inhibitors of human Mdm2-MdmX association, primary screen, cell-based, luminescence, split luciferase, SaOS-2, uHTS; 330,000 tested, 3% active; SaOS-2 split-luciferase Mdm2/MdmX complementation; inhibition, % at 8 µM; Protein Mdm4 (Homo sapiens) + E3 ubiquitin-protein ligase Mdm2 (Homo sapiens), …;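 active = inhibition of at least 50% at 8 µM in the primary screen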
Target sequence (O15151 whole entry, looked up): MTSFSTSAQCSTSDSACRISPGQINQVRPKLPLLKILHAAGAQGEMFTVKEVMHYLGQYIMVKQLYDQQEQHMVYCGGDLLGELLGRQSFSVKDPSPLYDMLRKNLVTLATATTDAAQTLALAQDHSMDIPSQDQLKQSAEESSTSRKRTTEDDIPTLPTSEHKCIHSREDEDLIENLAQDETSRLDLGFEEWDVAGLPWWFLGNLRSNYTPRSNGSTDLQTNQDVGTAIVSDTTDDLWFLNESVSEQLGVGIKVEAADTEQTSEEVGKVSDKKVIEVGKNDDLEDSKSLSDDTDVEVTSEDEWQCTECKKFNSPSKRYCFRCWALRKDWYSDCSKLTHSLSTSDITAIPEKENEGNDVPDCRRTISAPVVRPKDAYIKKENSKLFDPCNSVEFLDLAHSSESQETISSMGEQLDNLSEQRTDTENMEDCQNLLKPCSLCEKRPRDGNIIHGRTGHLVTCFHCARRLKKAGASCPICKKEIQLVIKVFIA
Target sequence (Q00987 whole entry, looked up): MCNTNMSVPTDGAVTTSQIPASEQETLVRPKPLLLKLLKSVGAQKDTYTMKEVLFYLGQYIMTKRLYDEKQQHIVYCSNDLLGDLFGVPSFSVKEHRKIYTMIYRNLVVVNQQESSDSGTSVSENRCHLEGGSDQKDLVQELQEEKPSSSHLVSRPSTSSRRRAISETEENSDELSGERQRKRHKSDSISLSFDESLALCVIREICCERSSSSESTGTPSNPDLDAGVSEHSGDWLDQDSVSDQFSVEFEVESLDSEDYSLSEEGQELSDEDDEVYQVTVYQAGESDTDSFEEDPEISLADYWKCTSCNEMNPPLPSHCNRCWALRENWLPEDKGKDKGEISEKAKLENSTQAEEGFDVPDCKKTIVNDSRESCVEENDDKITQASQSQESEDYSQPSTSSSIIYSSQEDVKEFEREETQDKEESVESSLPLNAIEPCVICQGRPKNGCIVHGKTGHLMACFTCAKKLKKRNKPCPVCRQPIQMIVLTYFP
SKKanGAS inh – S. pyogenes SKKanGAS growth inhibitors in kanamycin, primary screen, streptokinase expression inhibitor project, SKKanGAS strain, BacTiter-Glo luminescence; inhibition, % at 7.5 µM; 6 h; AID 1662, 2009; 300,000 tested, 1.3% active;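 active = mean replicate score, as percent of positive control median, at least 50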;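 also: strain carries kanamycin resistance gene driven by streptokinase promoter and grows in 40 µg/ml kanamycin; loss of luminescence reflects streptokinase promoter inhibition or plain growth inhibition; 0% = median of DMSO wells and 100% = positive control at its reference dose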
CSC inhib – cancer stem cell viability inhibitors, primary screen, luminescence; cancer stem cell-like cells viability; inhibition, % at 7.5 µM; 300,000 tested, 1.1% active; in the data active = inhibition above about 75%; tested in HMLE shEcad cells
UPR XBP1 act – activators of adaptive XBP1 UPR arm, primary screen, cell-based, CHO-XBP1 luciferase reporter, luminescence, uHTS | activation, % at 20 µM | IRE1-XBP1 UPR activation; percent of tunicamycin response, DMSO as zero | 330,000 tested, 0.33% active;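 active = versus positive control, 20 µM dose yields 30% or more activation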;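 also: 100% = tunicamycin at 10 µg/mL and 0% = DMSO only wells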
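Assay system: IRE1-XBP1 luciferase reporter CHO line. Input: 1000 cells/well. Buffer or medium: F12 with 10% serum. Doses: 20 µM, 1% DMSO. Times: overnight seeding at 37 °C, 6 h compound treatment at 37 °C. Technique: Steady-Glo luciferase glow luminescence, 10 min after reagent addition.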
Mdm2-MdmX conf – Mdm2-MdmX complex disruptors, retested hits, confirmation, luminescence, single concentration; shares compounds with Mdm2 MdmX PPI; Mdm2-MdmX binding, luminescent assay; inhibition, % at 8 µM; 10,000 tested, 55% active; AID 489028, 2010; in the data active = inhibition above about 40%
Full FLuc ctr – full-length luciferase signal inhibition, confirmation, counter-screen for Mdm2/MdmX interaction inhibitor project, cell-based, single concentration, SaOS-2. shares compounds with Mdm2 MdmX PPI. SaOS-2 full-length luciferase counterscreen, luminescence. inhibition, % at 8 µM. 6,200 tested, 77% active;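 active = mean inhibition at 8 µM reaching about 37%, which flags the compound as non-specific, limit read from the data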;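 also: p53-null SaOS-2 cells with luciferase driven by a doxycycline-inducible promoter; compound on cells about two nights before reading with doxycycline added after day one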
Active calls of the source: *. Rows were chosen to be rich in hits. Some 4.8% of all compounds tested hit in one or more screens of this group.

Results for Cc1oc(-c2ccccc2F)nc1CSCC(=O)NC1CCC(C)CC1 (stereo not given) ?
UPR CHOP act: 2; Beta apoptosis: 4; Mdm2 MdmX PPI: 1; SKKanGAS inh: 15; CSC inhib: -3; UPR XBP1 act: -2

What do the screens show for `CNC(=O)N(C1=NCC(C)(C)S1)c1ccc(F)c(Cl)c1`?
UPR CHOP act: -2; Beta apoptosis: 3; Mdm2 MdmX PPI: 55*; SKKanGAS inh: -1; CSC inhib: 45; UPR XBP1 act: 1; Mdm2-MdmX conf: 34; Full FLuc ctr: 82*

Results for FC(F)(F)c1ccc(CN2C[C@@H]3C(c4ccc(C(F)(F)F)cc4)C4(c5cccnc5)CC3(C4)[C@H]2c2ccccc2)cc1 (stereo not given in full) ?
UPR CHOP act: 1; Beta apoptosis: 109*; Mdm2 MdmX PPI: 65*; SKKanGAS inh: 5; CSC inhib: 42; UPR XBP1 act: -2; Mdm2-MdmX conf: 12

Results for Oc1ccc(-c2[nH]ncc2-c2ccc(Br)cc2)c(O)c1 ?
UPR CHOP act: 0; Beta apoptosis: 3; Mdm2 MdmX PPI: 56*; SKKanGAS inh: -5; CSC inhib: 12; UPR XBP1 act: 5; Mdm2-MdmX conf: 20

Results for COc1ccc2nc(C)cc(N/N=C/c3ccc(F)cc3)c2c1 ?
UPR CHOP act: 40; Beta apoptosis: 107*; Mdm2 MdmX PPI: 100*; SKKanGAS inh: 19; CSC inhib: 106*; UPR XBP1 act: 18; Mdm2-MdmX conf: 100*; Full FLuc ctr: 51*

Results for O=C1N[C@@H](Cc2c[nH]c3ccccc23)COC(=O)[C@@H](Cc2ccc(F)cc2)CC/C=C/C[C@@H]1CC(=O)N(CCO)Cc1ccccc1 ?
UPR CHOP act: 9; Mdm2 MdmX PPI: 59*; UPR XBP1 act: 4; Mdm2-MdmX conf: 32

What do the screens show for `CCOC(=O)C1CCCN(S(=O)(=O)c2ccc(C)cc2)C1` (stereo not given)?
UPR CHOP act: 0; Beta apoptosis: 0; Mdm2 MdmX PPI: -29; SKKanGAS inh: -3; CSC inhib: 14; UPR XBP1 act: -3

What do the screens show for `O=C1/C(=C/c2ccccn2)COc2ccccc21`?
UPR CHOP act: 1; Beta apoptosis: 0; Mdm2 MdmX PPI: 2; SKKanGAS inh: -1; CSC inhib: 0; UPR XBP1 act: 4

What do the screens show for `CSc1nccc(-c2nn(-c3ccc(C)cc3)ccc2=O)n1`?
UPR CHOP act: 0; Beta apoptosis: 2; Mdm2 MdmX PPI: 51*; SKKanGAS inh: -5; CSC inhib: 50; UPR XBP1 act: 2; Mdm2-MdmX conf: 73*; Full FLuc ctr: 59*

How did CCOCCCNC(=O)c1ccc2c(c1)N=C(CC)c1cc(Br)ccc1S2 do in these assays?
UPR CHOP act: 1; Beta apoptosis: 30; Mdm2 MdmX PPI: 66*; SKKanGAS inh: 14; CSC inhib: 69; UPR XBP1 act: 17; Mdm2-MdmX conf: 60*; Full FLuc ctr: 113*

How did C=CC[C@H](CC(=O)OC(C)(C)C)C(=O)OC[C@H]1CCCN1C(=O)[C@H](CC=C)CC(=O)NCCO do in these assays?
UPR CHOP act: 3; Beta apoptosis: -16; Mdm2 MdmX PPI: -3; UPR XBP1 act: 0

What do the screens show for `Cc1ccc2c(c1)C(=O)N1[C@H]3c4cc(C)ccc4OC[C@@H]3[C@H](c3ccccc3)[C@]1(C)C(=O)N2`?
UPR CHOP act: 1; Beta apoptosis: 7; Mdm2 MdmX PPI: 54*; CSC inhib: 43; UPR XBP1 act: 1; Mdm2-MdmX conf: 43*; Full FLuc ctr: 38*
